In ChEMBL document CHEMBL1122273, “5-sulfamoylorthanilic acids, a sulfonamide series with salidiuretic activity” (J Med Chem, 1983):
Activity calls are given as the source filed them. The calls are words filed in the database; no cut-off is given here.

Experiments:
[1] = test system: Canis familiaris; assay: Salidiuretic activity on the basis of the 1.56 mg/Kg po dog assay; Compound was highly active; assay type: functional, organism-based; conditions: Canis lupus familiaris; Urine
[2] = It is the ratio, measured as saluretic activity in the dog as concentration of Cl- in urinary excretion (dose 1.56 mg/Kg, po) to that of (Na+)+(K+); assay type: functional, Urine
Procedure, shortened: (§1)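 Trained male beagles, fasted 24 h with tap water ad libitum. Bladder emptied by catheter, then 20 mL/kg tap water by stomach tube, with 4 mL/kg water at each hourly catheterization up to 8 h. The first 2 h of urine served as control. Oral dosing came after the second catheterization, and 1–6 h urine was pooled. Na⁺ and K⁺ were measured by flame photometry, Cl⁻ argentometrically, in mequiv/kg.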

[3] = species on record: Rattus norvegicus; assay: Diuretic activity in the rats, determined by a modified Lipschitz test; assay type: functional, Urine
Procedure, shortened: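 Modified Lipschitz test: rats deprived of water 24 h, grouped in threes of similar weight in diuresis funnels. Oral dose of 50 mg/kg, suspended in 2% starch solution, by stomach tube.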

[4] = It is the ratio, measured as saluretic activity in the dog as concentration of Na+ in urinary excretion (dose 1.56 mg/Kg, po) to that of K; assay type: functional, Urine; procedure, shortened: as §1
[5] = species on record: Rattus norvegicus; assay: Saluretic activity in the rat measured as concentration of chloride in urine; assay type: functional
Procedure, shortened: (§2)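 Rats deprived of food 24 h, water ad libitum, dosed 50 mg/kg by stomach tube as suspension in 2% starch, no extra water load. Groups of three in diuresis funnels; urine over first 5 h collected. Na⁺ and K⁺ by flame photometry, Cl⁻ argentometrically; expressed as mequiv/kg.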

[6] = species on record: Rattus norvegicus; assay: Saluretic activity in the rat measured as concentration of Na+ in urine; assay type: functional; procedure, shortened: as §2
[7] = test system: Canis familiaris; assay: Saluretic activity in the dog measured as concentration of Na+ in urinary excretion (2 animals/dose) at (dose 1.56 mg/Kg, po); assay type: functional, Canis lupus familiaris, Urine
Procedure, shortened: (§3)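 Male beagles trained to rest on a table and to accept stomach tube and catheter. Food withdrawn 24 h before, tap water ad libitum. Bladder emptied by catheter, then 20 mL/kg tap water by stomach tube. Catheterized hourly up to 8 h with 4 mL/kg water orally each time; first 2 h urine served as control. Oral dosing after second catheterization. Pooled 1–6 h urine; Na⁺/K⁺ by flame photometry, Cl⁻ argentometrically.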

[8] = test system: Canis familiaris; assay: Saluretic activity in the dog measured as concentration of Cl - in urinary excretion (2 animals/dose) at (dose 1.56 mg/Kg, po); assay type: functional, Canis lupus familiaris, Urine
Procedure, shortened: (§4)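 Male beagles trained to the procedures, food withdrawn 24 h before, tap water ad libitum. Bladder emptied by catheter, then 20 mL/kg tap water by stomach tube, plus 4 mL/kg orally at each hourly catheterization up to 8 h. The first 2 h of urine served as control. Compound given orally after the second catheterization. Urine from 1–6 h post-dose pooled; Na⁺ and K⁺ by flame photometry, Cl⁻ argentometrically, in mequiv/kg.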

[9] = test system: Canis familiaris; assay: Saluretic activity in the dog measured as concentration of K+ in urinary excretion (2 animals/dose) at (dose 1.56 mg/Kg, po); assay type: functional, Canis lupus familiaris, Urine; procedure, shortened: as §3
[10] = test system: Canis familiaris; assay: Diuretic activity in the dog (2 animals/dose) at (dose 1.56 mg/Kg), when administered perorally; assay type: functional, Canis lupus familiaris, Urine; procedure, shortened: as §1
[11] = test system: Rattus norvegicus; assay: Salidiuretic activity on the basis of the 50 mg/kg po rat assay; Compound was active; conditions: Urine
[12] = species on record: Rattus norvegicus; assay: Saluretic activity in the rat measured as concentration of K+ in urine; assay type: functional; procedure, shortened: as §2
[13] = test system: Canis familiaris; assay: Diuretic activity in the dog (2 animals/dose) at (dose 0.4 mg/Kg), when administered perorally; assay type: functional, Canis lupus familiaris, Urine; procedure, shortened: as §1
[14] = test system: Canis familiaris; assay: Saluretic activity in the dog measured as concentration of K+ in urinary excretion (2 animals/dose) at (dose 6.25 mg/Kg, perorally); assay type: functional, Canis lupus familiaris, Urine; procedure, shortened: as §3
[15] = It is the ratio, measured as saluretic activity in the dog as concentration of Cl- in urinary excretion (dose 6.25 mg/Kg, perorally) to that of (Na+)+(K+); assay type: functional, Urine; procedure, shortened: as §1
[16] = test system: Canis familiaris; assay: Saluretic activity in the dog measured as concentration of Cl - in urinary excretion (2 animals/dose) at (dose 0.4 mg/Kg, perorally); assay type: functional, Canis lupus familiaris, Urine; procedure, shortened: as §4
[17] = test system: Canis familiaris; assay: Saluretic activity in the dog measured as concentration of Cl - in urinary excretion (2 animals/dose) at (1.56 mg/Kg, perorally); assay type: functional, Canis lupus familiaris, Urine; procedure, shortened: as §4
[18] = It is the ratio, measured as saluretic activity in the dog as concentration of Na+ in urinary excretion (dose 1.56 mg/Kg, perorally) to that of K; assay type: functional, Urine; procedure, shortened: as §1
[19] = test system: Canis familiaris; assay: Saluretic activity in the dog measured as concentration of Na+ in urinary excretion (2 animals/dose) at (dose 6.25 mg/Kg, perorally); assay type: functional, Canis lupus familiaris, Urine; procedure, shortened: as §3
[20] = test system: Canis familiaris; assay: Saluretic activity in the dog measured as concentration of K+ in urinary excretion (2 animals/dose) at (dose 1.56 mg/Kg, perorally); assay type: functional, Canis lupus familiaris, Urine; procedure, shortened: as §4
[21] = test system: Canis familiaris; assay: Saluretic activity in the dog measured as concentration of Cl - in urinary excretion (2 animals/dose) at (dose 6.25 mg/Kg, perorally); assay type: functional, Canis lupus familiaris, Urine; procedure, shortened: as §4
[22] = It is the ratio, measured as saluretic activity in the dog as concentration of Na+ in urinary excretion (dose 6.25 mg/Kg, perorally) to that of K; assay type: functional, Urine; procedure, shortened: as §1
[23] = test system: Canis familiaris; assay: Diuretic activity in the dog (2 animals/dose) at (dose 6.25 mg/Kg), when administered perorally; assay type: functional, Canis lupus familiaris, Urine; procedure, shortened: as §1
[24] = It is the ratio, measured as saluretic activity in the dog as concentration of Na+ in urinary excretion (dose 0.4 mg/Kg, perorally) to that of K; assay type: functional, Urine; procedure, shortened: as §1
[25] = It is the ratio, measured as saluretic activity in the dog as concentration of Cl- in urinary excretion ( perorally) to that (Na++K+)
[26] = It is the ratio, measured as saluretic activity in the dog as concentration of Cl- in urinary excretion (dose 0.4 mg/kg perorally) to that of (Na+)+(K+); assay type: functional, Urine; conditions: route oral; procedure, shortened: as §1
[27] = test system: Canis familiaris; assay: Saluretic activity in the dog measured as concentration of Na+ in urinary excretion (2 animals/dose) at (dose 1.56 mg/Kg, perorally); assay type: functional, Canis lupus familiaris, Urine; procedure, shortened: as §3
[28] = test system: Canis familiaris; assay: Saluretic activity in the dog measured as concentration of Na+ in urinary excretion (2 animals/dose) at (dose 0.4 mg/Kg, perorally); assay type: functional, Canis lupus familiaris, Urine; procedure, shortened: as §3
[29] = test system: Canis familiaris; assay: Saluretic activity in the dog measured as concentration of K+ in urinary excretion (2 animals/dose) at (dose 0.4 mg/Kg, perorally); assay type: functional, Canis lupus familiaris, Urine; procedure, shortened: as §4
[30] = test system: Rattus norvegicus; assay: Salidiuretic activity on the basis of the 50 mg/kg perorally rat assay; Compound was highly active; assay type: functional, organism-based; parameters: dose 50 mg/kg; conditions: Urine
[31] = test system: Canis familiaris; assay: Salidiuretic activity on the basis of the 1.56 mg/Kg perorally dog assay; Compound was highly active; assay type: functional, organism-based; conditions: Canis lupus familiaris; Urine
[32] = test system: Canis familiaris; assay: Salidiuretic activity on the basis of the 1.56 mg/Kg perorally in dog assay; compound is found to be highly active.; assay type: functional, organism-based; conditions: Canis lupus familiaris; Urine
[33] = test system: Rattus norvegicus; assay: Salidiuretic activity on the basis of the 50 mg/kg perorally in rat assay; compound is found to be highly active.; conditions: Urine

With `CN(c1ccccc1)c1cc(NCc2cccs2)c(S(=O)(=O)[O-])cc1S(N)(=O)=O.[Na+]` the Saldiuretic activity [1] was “Active”, the Ratio [2] was 0.95 and the Diuretic activity [3] was 1.8 mL/kg. For the same compound, the Ratio [4] was 4.3, the Saluretic activity [5] was 2 m equiv 5hr-1 kg-1 and the Saluretic activity [6] was 1.8 m equiv 5hr-1 kg-1. The Saluretic activity [7] was 5.86 m equiv 6hr-1 kg-1, the Saldiuretic activity [8] was 7.03 m equiv 6hr-1 kg-1 and the Saldiuretic activity [9] was 1.37 mequiv kg-1 6hr-1. The Diuretic activity [10] was 70.6 ml kg-1 6hr-1, the Saldiuretic activity [11] was “Active” and the Saluretic activity [12] was 0.7 m equiv 5hr-1 kg-1.

With `NS(=O)(=O)c1cc(S(=O)(=O)[O-])c(NCc2ccco2)cc1Cl.[Na+]` the Diuretic activity [3] was 2.8 mL/kg, the Diuretic activity [13] was 37 ml kg-1 6hr-1 and the Saldiuretic activity [14] was 0.78 m equiv 6hr-1 kg-1. The Ratio [15] was 0.9, the Saluretic activity [16] was 0.69 m equiv 6hr-1 kg-1 and the Saluretic activity [5] was 8.3 m equiv 5hr-1 kg-1. The “Concentration of Cl-” value [17] was 3.24 m equiv 6hr-1 kg-1, the Saluretic activity [6] was 7.1 m equiv 5hr-1 kg-1 and the Ratio [18] was 4.9. The Saluretic activity [19] was 4.36 m equiv 6hr-1 kg-1, the Saluretic activity [20] was 0.53 m equiv 6hr-1 kg-1 and the Saldiuretic activity [21] was 4.74 m equiv 6hr-1 kg-1. It also gave a Ratio [22] of 5.6, a Diuretic activity [23] of 66.5 ml kg-1 6hr-1 and a Ratio [24] of 2.3. The Ratio [25] was 1, the Diuretic activity [10] was 42.4 ml kg-1 6hr-1 and the Ratio [26] was 1.1. The Saluretic activity [27] was 2.61 m equiv 6hr-1 kg-1, the Saluretic activity [28] was 0.45 m equiv 6hr-1 kg-1 and the Saluretic activity [29] was 0.19 m equiv 6hr-1 kg-1. It also gave a Saluretic activity [12] of 2.3 m equiv 5hr-1 kg-1.

For `CN(c1ccccc1)c1cc(NCc2ccco2)c(S(=O)(=O)O)cc1S(N)(=O)=O`, the Saldiuretic activity [30] was “Active” and the Saldiuretic activity [31] was “Active”.

In the case of `NCc1ccco1.NS(=O)(=O)c1cc(S(=O)(=O)O)c(NCc2ccco2)cc1Cl`, the Saldiuretic activity [32] is reported as “Active” and the Saldiuretic activity [33] is reported as “Active”.
